# According to ChEMBL document CHEMBL1129991, “Inhibition of uridine phosphorylase. Synthesis and structure-activity relationships of aryl-substituted 1-((2-hydroxyethoxy)methyl)-5-(3-phenoxybenzyl)uracil” (J Med Chem, 1997):
# Assay: Tested for inhibition of Uridine Phosphorylase (UrdPase) in murine liver
# Method in brief: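 Mouse liver enzyme in a radiochemical assay: [2-¹⁴C]uridine (170 µM, 7.1 µCi/µmol) converted to [2-¹⁴C]uracil in 20 mM potassium phosphate pH 8.0, 1 mM EDTA, 1 mM dithiothreitol, with or without inhibitor. Incubated 30 min at 37 °C, stopped by heating 1 min at 100 °C. Uridine and uracil separated by TLC. Enzyme amount set to give 10% conversion uninhibited.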
row,Compound,IC50 [nM]
1,O=c1[nH]c(=O)n(COC(CO)CO)cc1Cc1cccc(Oc2cccc(F)c2)c1,8.2
2,O=c1[nH]c(=O)n(COC(CO)CO)cc1Cc1cccc(Oc2ccc(F)cc2)c1,22
3,O=c1[nH]c(=O)n(COCCO)cc1Cc1cccc(Oc2ccccc2)c1,14
4,O=c1[nH]c(=O)n(COC(CO)CO)cc1Cc1cccc(Oc2ccccc2)c1,10
5,O=c1[nH]c(=O)n(COCCO)cc1Cc1cccc(Oc2ccc(Cl)cc2)c1,84
6,O=c1[nH]c(=O)n(COCCO)cc1Cc1cccc(Oc2cccc(Cl)c2)c1,15
7,O=c1[nH]c(=O)n(COCCO)cc1Cc1cccc(Oc2ccc(F)cc2)c1,98
8,N#Cc1cccc(Oc2cccc(Cc3cn(COCCO)c(=O)[nH]c3=O)c2)c1,5.9
9,COc1ccc(Oc2cccc(Cc3cn(COCCO)c(=O)[nH]c3=O)c2)cc1,210

# More lines, in order of falling IC50, values ahead:
row,IC50 [nM],Compound
1,32,O=c1[nH]c(=O)n(COCCO)cc1Cc1cccc(Oc2cccc(C(F)(F)F)c2)c1
2,31,COc1cccc(Oc2cccc(Cc3cn(COCCO)c(=O)[nH]c3=O)c2)c1
3,14,O=c1[nH]c(=O)n(COCCO)cc1Cc1cccc(Oc2cccc(F)c2)c1
4,13,Cc1cccc(Oc2cccc(Cc3cn(COCCO)c(=O)[nH]c3=O)c2)c1
5,1.4,O=c1[nH]c(=O)n(COC(CO)CO)cc1Cc1cccc(Oc2cccc(Cl)c2)c1
